Measured values taken from ChEMBL document CHEMBL4184090, “Discovery of novel jaspine B analogues as autophagy inducer” (Bioorg Med Chem Lett, 2018).
Activity calls are given as the source filed them. The calls are words filed in the database; no cut-off is given here.

Key:
MCF7 = experiment: Antiproliferative activity against human MCF7 cells after 72 hrs by MTT assay; format: functional, cell-based; conditions: MCF7, 72 h
In short: (§1)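 MTT proliferation assay; cells exposed to compounds for 72 h. IC50 is the concentration inhibiting tumor cell proliferation by 50%. Means ± SDs of three independent experiments. 5-Fluorouracil used as positive control.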

B16-F10 = experiment: Antiproliferative activity against mouse B16/F10 cells after 72 hrs by MTT assay; format: functional, cell-based; conditions: B16-F10, 72 h; in short: as §1
PC-3 [1] = experiment: Antiproliferative activity against human PC3 cells after 72 hrs by MTT assay; format: functional, cell-based; conditions: PC-3, 72 h; in short: as §1
A549 = experiment: Antiproliferative activity against human A549 cells after 72 hrs by MTT assay; format: functional, cell-based; conditions: A549, 72 h; in short: as §1
PC-3 [2] = experiment: Induction of apoptosis in human PC3 cells assessed as viable cells at 3 uM after 48 hrs by Annexin V-FITC/propidium iodide staining-based flow cytometric analysis (reference value: 78.2%); format: functional; conditions: PC-3, 48 h, read-out: Activity
PC-3 [3] = experiment: Induction of apoptosis in human PC3 cells assessed as necrotic cells at 4 uM after 48 hrs by Annexin V-FITC/propidium iodide staining-based flow cytometric analysis (reference value: 0.1%); format: functional
PC-3 [4] = experiment: Induction of apoptosis in human PC3 cells assessed as early apoptotic cells at 3 uM after 48 hrs by Annexin V-FITC/propidium iodide staining-based flow cytometric analysis (reference value: 12.4%); format: functional
PC-3 [5] = experiment: Induction of mitochondrial membrane potential loss in human PC3 cells at 4 uM after 24 hrs by JC-1 staining-based flow cytometric analysis (reference value: 50.5%); format: functional
PC-3 [6] = experiment: Induction of apoptosis in human PC3 cells assessed as necrotic cells at 3 uM after 48 hrs by Annexin V-FITC/propidium iodide staining-based flow cytometric analysis (reference value: 0.1%); format: functional
PC-3 [7] = experiment: Induction of apoptosis in human PC3 cells assessed as viable cells at 1 uM after 48 hrs by Annexin V-FITC/propidium iodide staining-based flow cytometric analysis (reference value: 78.2%); format: functional; conditions: PC-3, 48 h, read-out: Activity
PC-3 [8] = experiment: Induction of apoptosis in human PC3 cells assessed as early apoptotic cells at 2 uM after 48 hrs by Annexin V-FITC/propidium iodide staining-based flow cytometric analysis (reference value: 12.4%); format: functional
PC-3 [9] = experiment: Cytotoxicity against human PC3 cells assessed as reduction in cell viability at 3 uM after 48 hrs by MTT assay relative to control; format: functional
In short: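 MTT viability read-out in PC-3 cells incubated with a range of concentrations for 48 h; viability expressed relative to untreated control cells.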

PC-3 [10] = experiment: Induction of mitochondrial membrane potential loss in human PC3 cells at 3 uM after 24 hrs by JC-1 staining-based flow cytometric analysis (reference value: 50.5%); format: functional
PC-3 [11] = experiment: Induction of autophagy in human PC3 cells assessed as increase in LC3-2 expression level by Western blot analysis; format: functional, cell-based
In short: (§2)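 Western blot of PC-3 lysates for beclin-1, LC3B-I, LC3B-II and P62 after treatment at increasing concentrations.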

PC-3 [12] = experiment: Induction of mitochondrial membrane potential loss in human PC3 cells at 2 uM after 24 hrs by JC-1 staining-based flow cytometric analysis (reference value: 50.5%); format: functional
PC-3 [13] = experiment: Induction of apoptosis in human PC3 cells assessed as early apoptotic cells at 4 uM after 48 hrs by Annexin V-FITC/propidium iodide staining-based flow cytometric analysis (reference value: 12.4%); format: functional
PC-3 [14] = experiment: Induction of apoptosis in human PC3 cells assessed as late apoptotic cells at 2 uM after 48 hrs by Annexin V-FITC/propidium iodide staining-based flow cytometric analysis (reference value: 9.3%); format: functional
PC-3 [15] = experiment: Induction of autophagy in human PC3 cells assessed as decrease in P62 protein level at 1 uM by Western blot analysis; format: functional, cell-based; in short: as §2
PC-3 [16] = experiment: Induction of autophagy in human PC3 cells assessed as increase LC3-2 accumulation at 4 uM by confocal microscopic analysis; format: functional, cell-based; conditions: TDE = time-dependent effect
In short: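 LC3 immunofluorescence in PC-3 cells imaged by confocal microscopy over time up to 24 h to follow autophagosome formation.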

PC-3 [17] = experiment: Induction of apoptosis in human PC3 cells assessed as early apoptotic cells at 1 uM after 48 hrs by Annexin V-FITC/propidium iodide staining-based flow cytometric analysis (reference value: 12.4%); format: functional
PC-3 [18] = experiment: Induction of apoptosis in human PC3 cells assessed as late apoptotic cells at 1 uM after 48 hrs by Annexin V-FITC/propidium iodide staining-based flow cytometric analysis (reference value: 9.3%); format: functional
PC-3 [19] = experiment: Induction of apoptosis in human PC3 cells assessed as necrotic cells at 2 uM after 48 hrs by Annexin V-FITC/propidium iodide staining-based flow cytometric analysis (reference value: 0.1%); format: functional
PC-3 [20] = experiment: Induction of apoptosis in human PC3 cells assessed as necrotic cells at 1 uM after 48 hrs by Annexin V-FITC/propidium iodide staining-based flow cytometric analysis (reference value: 0.1%); format: functional
PC-3 [21] = experiment: Induction of apoptosis in human PC3 cells assessed as viable cells at 4 uM after 48 hrs by Annexin V-FITC/propidium iodide staining-based flow cytometric analysis (reference value: 78.2%); format: functional; conditions: PC-3, 48 h, read-out: Activity
PC-3 [22] = experiment: Induction of autophagy in human PC3 cells assessed as increase in beclin-1 expression level by Western blot analysis; format: functional, cell-based; in short: as §2
PC-3 [23] = experiment: Induction of mitochondrial membrane potential loss in human PC3 cells at 1 uM after 24 hrs by JC-1 staining-based flow cytometric analysis (reference value: 50.5%); format: functional
PC-3 [24] = experiment: Induction of morphological changes in human PC3 cells at 3 uM by microscopic analysis; format: functional, cell-based
PC-3 [25] = experiment: Induction of apoptosis in human PC3 cells assessed as late apoptotic cells at 3 uM after 48 hrs by Annexin V-FITC/propidium iodide staining-based flow cytometric analysis (reference value: 9.3%); format: functional
PC-3 [26] = experiment: Induction of apoptosis in human PC3 cells assessed as viable cells at 2 uM after 48 hrs by Annexin V-FITC/propidium iodide staining-based flow cytometric analysis (reference value: 78.2%); format: functional; conditions: PC-3, 48 h, read-out: Activity
PC-3 [27] = experiment: Induction of apoptosis in human PC3 cells assessed as late apoptotic cells at 4 uM after 48 hrs by Annexin V-FITC/propidium iodide staining-based flow cytometric analysis (reference value: 9.3%); format: functional

Structure (SMILES): CCCCCCCCCCCNC[C@@H]1OC[C@H](N)[C@H]1O
- IC50 (MCF7): 13.1 µM
- IC50 (B16-F10): 88.8 µM
- IC50 (PC-3 [1]): 10 µM
- IC50 (A549): 9.65 µM

Structure (SMILES): CCCCCCCCCNC[C@@H]1OC[C@H](N)[C@H]1O
- IC50 (MCF7): 60.3 µM
- IC50 (B16-F10): > 128 µM
- IC50 (PC-3 [1]): 7.65 µM
- IC50 (A549): > 128 µM

Structure (SMILES): CCCCCCCCCCNC[C@@H]1OC[C@H](N)[C@@H]1O
- IC50 (MCF7): 34.2 µM
- IC50 (B16-F10): 29.6 µM
- IC50 (PC-3 [1]): 11.9 µM
- IC50 (A549): 47.8 µM

Structure (SMILES): CCCCCCCCCCCCCCNC[C@@H]1OC[C@H](N)[C@H]1O
- IC50 (MCF7): 8.83 µM
- IC50 (B16-F10): 64.2 µM
- IC50 (PC-3 [1]): 1.99 µM
- IC50 (A549): 19.9 µM

Structure (SMILES): CCCCCCCCCCCNC[C@@H]1OC[C@H](N)[C@@H]1O
- IC50 (MCF7): 6.77 µM
- IC50 (B16-F10): 19.3 µM
- IC50 (PC-3 [1]): 3.33 µM
- IC50 (A549): 11.1 µM

Structure (SMILES): CCCCCCCNC[C@@H]1OC[C@H](N)[C@H]1O
- IC50 (MCF7): > 128 µM
- IC50 (B16-F10): > 128 µM
- IC50 (PC-3 [1]): > 128 µM
- IC50 (A549): > 128 µM

Structure (SMILES): O=c1[nH]cc(F)c(=O)[nH]1 [FLUOROURACIL]
- IC50 (MCF7): 6.11 µM
- IC50 (B16-F10): 6.29 µM
- IC50 (PC-3 [1]): 0.53 µM
- IC50 (A549): 0.43 µM

Structure (SMILES): CCCCCCCCCCCCNC[C@@H]1OC[C@H](N)[C@@H]1O
- viability at 3 µM (PC-3 [2]): 80.8%
- Activity (PC-3 [3]): 0.2%
- Activity (PC-3 [4]): 3%
- Activity (PC-3 [5]): 93%
- IC50 (MCF7): 1.8 µM
- IC50 (B16-F10): 10.7 µM
- IC50 (PC-3 [1]): 0.85 µM
- Activity (PC-3 [6]): 0.6%
- IC50 (A549): 5.87 µM
- viability at 1 µM (PC-3 [7]): 89.2%
- Activity (PC-3 [8]): 2.3%
- Activity (PC-3 [9]): 56%
- Activity (PC-3 [10]): 88.2%
- Activity (PC-3 [11]): Dose-dependent effect
- Activity (PC-3 [12]): 78.6%
- Activity (PC-3 [13]): 9.3%
- Activity (PC-3 [14]): 9.6%
- Activity (PC-3 [15]): Active
- Activity (PC-3 [16]): Tde
- Activity (PC-3 [17]): 2.6%
- Activity (PC-3 [18]): 8%
- Activity (PC-3 [19]): 0.3%
- Activity (PC-3 [20]): 0.2%
- viability at 4 µM (PC-3 [21]): 8.5%
- Activity (PC-3 [22]): Dose-dependent effect
- Activity (PC-3 [23]): 69.1%
- Activity (PC-3 [24]): Active
- Activity (PC-3 [25]): 15.7%
- viability at 2 µM (PC-3 [26]): 87.7%
- Activity (PC-3 [27]): 81.9%

Structure (SMILES): CCCCCCCCCNC[C@@H]1OC[C@H](N)[C@@H]1O
- IC50 (MCF7): 12.5 µM
- IC50 (B16-F10): 55.2 µM
- IC50 (PC-3 [1]): 2.03 µM
- IC50 (A549): 22.1 µM

Structure (SMILES): CCCCCCCCNC[C@@H]1OC[C@H](N)[C@H]1O
- IC50 (MCF7): > 128 µM
- IC50 (B16-F10): > 128 µM
- IC50 (PC-3 [1]): 13 µM
- IC50 (A549): 71.8 µM

Structure (SMILES): CCCCCCCCCCCCCCNC[C@@H]1OC[C@H](N)[C@@H]1O
- IC50 (MCF7): 0.72 µM
- IC50 (B16-F10): 14.3 µM
- IC50 (PC-3 [1]): 1.2 µM
- IC50 (A549): 2.85 µM

Structure (SMILES): CCCCCCCCCCCCNC[C@@H]1OC[C@H](N)[C@H]1O
- IC50 (MCF7): 12.6 µM
- IC50 (B16-F10): 58.1 µM
- IC50 (PC-3 [1]): 2.38 µM
- IC50 (A549): 41.1 µM

Structure (SMILES): CCCCCCCCNC[C@@H]1OC[C@H](N)[C@@H]1O
- IC50 (MCF7): 96.6 µM
- IC50 (B16-F10): > 128 µM
- IC50 (PC-3 [1]): 13.8 µM
- IC50 (A549): > 128 µM

Structure (SMILES): CCCCCCCCCCNC[C@@H]1OC[C@H](N)[C@H]1O
- IC50 (MCF7): 42.7 µM
- IC50 (B16-F10): > 128 µM
- IC50 (PC-3 [1]): > 128 µM
- IC50 (A549): > 128 µM

Structure (SMILES): CCCCCCCNC[C@@H]1OC[C@H](N)[C@@H]1O
- IC50 (MCF7): > 128 µM
- IC50 (B16-F10): > 128 µM
- IC50 (PC-3 [1]): 22.4 µM
- IC50 (A549): > 128 µM

Structure (SMILES): CCCCCCCCCCCCCC[C@@H]1OC[C@H](N)[C@@H]1O [PACHASTRISSAMINE]
- IC50 (MCF7): 2.33 µM
- IC50 (B16-F10): 0.5 µM
- IC50 (PC-3 [1]): 0.7 µM
- IC50 (A549): 1.87 µM
